In PMC4263960 (Pediatric blood & cancer, 2013):
pIC50: −log10 of the molar value. Like-named read-outs stand apart in the source and are kept apart here.

Columns and labels:
[1] = test system: Rh41 ALV rhabdomyosarcoma xenograft; assay: PPTP in vivo xenograft testing, Rh41; design: species or system mice
[2] = test system: PPTP in vitro cell line panel; assay: DIMSCAN in vitro cytotoxicity testing, panel summary; format: cell-based
[3] = test system: ALL-4 ALL B-precursor xenograft; assay: PPTP in vivo xenograft testing, ALL-4; design: species or system mice
CHLA-9 cell line = assay: DIMSCAN in vitro cytotoxicity testing, CHLA-9; format: cell-based
In short: (§1)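 Test compound incubated with cells of a 24-line pediatric cancer panel for 96 h at 0.1 nM to 1 μM, then assessed by DIMSCAN. Relative IC50 (rIC50) derived per line. Panel comparison value is the panel rIC50 divided by the rIC50 of each cell line.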

CHLA-10 cell line = assay: DIMSCAN in vitro cytotoxicity testing, CHLA-10; format: cell-based
In short: as §1

NB-EBc1 cell line = assay: DIMSCAN in vitro cytotoxicity testing, NB-EBc1; format: cell-based
In short: as §1

CHLA258 Ewing xenograft = assay: PPTP in vivo xenograft testing, CHLA258; design: species or system mice
[4] = test system: NB-1643 neuroblastoma xenograft; assay: PPTP in vivo xenograft testing, NB-1643; design: species or system mice
CHLA-90 cell line = assay: DIMSCAN in vitro cytotoxicity testing, CHLA-90; format: cell-based
In short: as §1

[5] = 1 mg/kg IP Q4Dx3 repeated at Day 21
[6] = NB-1643, 1 mg/kg IP Q4Dx3 repeated at Day 21

Compound: C=C1C[C@@H]2CC[C@@]34C[C@H]5O[C@H]6[C@@H](O3)[C@H]3O[C@H](CC[C@@H]3O[C@H]6[C@H]5O4)CC(=O)C[C@@H]3[C@@H](OC)[C@@H](C[C@H](O)CN)O[C@H]3C[C@H]3O[C@@H](CC[C@@H]1O2)C[C@@H](C)C3=C [Eribulin]
- EFS activity ([1]; 1 mg/kg IP): High (High activity requires: (a) an EFS T/C >2; (b) a significant difference in EFS distributions, and (c) a net reduction in median tumor volume for animals in the treated group at the end of treatment as compared to at treatment initiation)
- Response activity ([1]; 1 mg/kg IP): High (A high level of activity is indicated by a score of 6 or more)
- T/C volume activity ([1]; 1 mg/kg IP): High (High activity = T/C ≤0.15)
- EFS T/C [1, 5]: >3.0
- Median final RTV (CD45%) [1, 5]: 0.0
- Tumor volume T/C ([1]; 1 mg/kg IP, Day 21 or earlier): 0.07
- Panel rIC50/Line rIC50, maximum ([2]; maximum of PPTP cell lines): >2.74
- Relative in/out%, maximum ([2]; maximum of PPTP cell lines): −18%
- Ymin % (observed), maximum ([2]; maximum of PPTP cell lines): 20.92%
- Panel rIC50/Line rIC50, median ([2]; median of PPTP cell lines): 1.20
- Relative in/out%, median ([2]; median of PPTP cell lines): −89%
- Ymin % (observed), median ([2]; median of PPTP cell lines): 1.79%
- Panel rIC50/Line rIC50, minimum ([2]; minimum of PPTP cell lines): 0.02
- Relative in/out%, minimum ([2]; minimum of PPTP cell lines): −100%
- Ymin % (observed), minimum ([2]; minimum of PPTP cell lines): 0.00%
- pIC50 ([2]; read-out: rIC50, maximum, maximum of PPTP cell lines): 7.83
- pIC50 ([2]; read-out: rIC50, median, median of PPTP cell lines): 9.57
- pIC50 ([2]; read-out: rIC50, minimum, minimum of PPTP cell lines): > 10.00
- pIC50 ([2]; read-out: rIC50, most sensitive cell lines, lymphoid origin (three ALL, one ALCL, one NHL)): > 10.00
- pIC50 ([2]; read-out: rIC50, other (non-neuroblastoma) PPTP cell lines): 9.85
- pIC50 ([2]; read-out: relative IC50 (rIC50), range, range over the PPTP cell lines): 7.83 to 10.00
- EFS activity ([3]; 1.5 mg/kg IP): High (High activity requires: (a) an EFS T/C >2; (b) a significant difference in EFS distributions, and (c) a net reduction in median tumor volume for animals in the treated group at the end of treatment as compared to at treatment initiation)
- Response activity ([3]; 1.5 mg/kg IP): High (A high level of activity is indicated by a score of 6 or more)
- EFS T/C ([3]; 1.5 mg/kg IP Q4Dx3 repeated at Day 21): >4.3
- Median final RTV (CD45%) ([3]; CD45%, 1.5 mg/kg IP): 0.0%
- pIC50 (CHLA-9 cell line; 96 h, read-out: rIC50): 9.80
- Panel rIC50/Line rIC50 (CHLA-9 cell line; CHLA-9): 1.68
- Relative in/out% (CHLA-9 cell line; CHLA-9): −49%
- Ymin % (observed) (CHLA-9 cell line; CHLA-9): 1.82%
- pIC50 (CHLA-10 cell line; 96 h, read-out: rIC50): 9.96
- Panel rIC50/Line rIC50 (CHLA-10 cell line; CHLA-10): 2.58
- Relative in/out% (CHLA-10 cell line; CHLA-10): −28%
- Ymin % (observed) (CHLA-10 cell line; CHLA-10): 4.54%
- pIC50 (NB-EBc1 cell line; 96 h, read-out: rIC50): 7.83
- Panel rIC50/Line rIC50 (NB-EBc1 cell line; NB-EBc1): 0.02
- Relative in/out% (NB-EBc1 cell line; NB-EBc1): −92%
- Ymin % (observed) (NB-EBc1 cell line; NB-EBc1): 1.76%
- EFS activity (CHLA258 Ewing xenograft; 1 mg/kg IP): High (High activity requires: (a) an EFS T/C >2; (b) a significant difference in EFS distributions, and (c) a net reduction in median tumor volume for animals in the treated group at the end of treatment as compared to at treatment initiation)
- Response activity (CHLA258 Ewing xenograft; 1 mg/kg IP): High (A high level of activity is indicated by a score of 6 or more)
- T/C volume activity (CHLA258 Ewing xenograft; 1 mg/kg IP): High (High activity = T/C ≤0.15)
- EFS T/C (CHLA258 Ewing xenograft; [5]): >4.2
- Median final RTV (CD45%) (CHLA258 Ewing xenograft; [5]): 0.0
- Tumor volume T/C (CHLA258 Ewing xenograft; 1 mg/kg IP, Day 21 or earlier): 0.01
- EFS activity ([4]; NB-1643, 1 mg/kg IP): High (High activity requires: (a) an EFS T/C >2; (b) a significant difference in EFS distributions, and (c) a net reduction in median tumor volume for animals in the treated group at the end of treatment as compared to at treatment initiation)
- Response activity ([4]; NB-1643, 1 mg/kg IP): High (A high level of activity is indicated by a score of 6 or more)
- T/C volume activity ([4]; NB-1643, 1 mg/kg IP): High (High activity = T/C ≤0.15)
- EFS T/C [4, 6]: >4.7
- Median final RTV (CD45%) [4, 6]: 0.6
- Tumor volume T/C ([4]; NB-1643, 1 mg/kg IP, Day 21 or earlier): 0.01
- objective response ([4]; NB-1643 neuroblastoma xenograft): achieved an objective response
- pIC50 (CHLA-90 cell line; 96 h, read-out: rIC50): 8.75
- Panel rIC50/Line rIC50 (CHLA-90 cell line; CHLA-90): 0.15
- Relative in/out% (CHLA-90 cell line; CHLA-90): −67%
- Ymin % (observed) (CHLA-90 cell line; CHLA-90): 9.26%
